What all share (format): functional
One test relates to COLO 205. The test can be described thus: Growth inhibition of human COLO205 cells at 10 uM after 48 hrs by sulforhodamine B assay relative to control. The note with it: COLO 205, 48 h, read-out: GI.
The next test has as its system NCI-H460. Briefly: Growth inhibition of human NCI-H460 cells at 10 uM after 48 hrs by sulforhodamine B assay relative to control. The note with it: NCI-H460, 48 h, read-out: GI. On the technique in general: The SRB assay estimates cell density from bound dye.
In the next test the test system is UO-31. Briefly: Growth inhibition of human UO31 cells at 10 uM after 48 hrs by sulforhodamine B assay relative to control. The following applies: UO-31, 48 h, read-out: GI. The method in brief: (§1)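 NCI 60-cell-line single-dose screen at 10 µM. Cells were plated at 5000–40,000 cells/well according to doubling time, in medium with 2 mM L-glutamine, and held 24 h at 37 °C, 5% CO₂, 100% humidity before drug. Time-zero plates were TCA-fixed. Exposure was 48 h, then TCA fixation and sulforhodamine B staining for 10 min, acetic acid washes, 10 mM trizma solubilization and A515. % inhibition = 100 − % activity, where 100% is the DMSO-solvent control.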

The next test concerns CAKI-1. The test can be described thus: Growth inhibition of human Caki1 cells at 10 uM after 48 hrs by sulforhodamine B assay relative to control. The note with it: CAKI-1, 48 h, read-out: GI.
The next test deals with ACHN. The test can be described thus: Growth inhibition of human ACHN cells at 10 uM after 48 hrs by sulforhodamine B assay relative to control. The following applies: read-out: GI.
For the next test, the system named is EKVX. Briefly: Growth inhibition of human EKVX cells at 10 uM after 48 hrs by sulforhodamine B assay relative to control. The note with it: read-out: GI.
Another test relates to NCI-H23. Briefly: Growth inhibition of human NCI-H23 cells at 10 uM after 48 hrs by sulforhodamine B assay relative to control. The following applies: NCI-H23, 48 h, read-out: GI.
The next test has as its system UACC-257. The test can be described thus: Growth inhibition of human UACC257 cells at 10 uM after 48 hrs by sulforhodamine B assay relative to control. The note with it: UACC-257, 48 h, read-out: GI. Put shortly:
as §1

The subject of the next test is OVCAR-4. Briefly: Growth inhibition of human OVCAR4 cells at 10 uM after 48 hrs by sulforhodamine B assay relative to control. The note with it: OVCAR-4, 48 h, read-out: GI.
The subject of another test is MCF7. The test can be described thus: Growth inhibition of human MCF7 cells at 10 uM after 48 hrs by sulforhodamine B assay relative to control. The note with it: MCF7, 48 h, read-out: GI.
A further test deals with 786-0. The test can be described thus: Growth inhibition of human 786-0 cells at 10 uM after 48 hrs by sulforhodamine B assay relative to control. The note with it: 786-0, 48 h, read-out: GI.
For another test, the system named is SNB-19. Briefly: Growth inhibition of human SNB19 cells at 10 uM after 48 hrs by sulforhodamine B assay relative to control. The following applies: SNB-19, 48 h, read-out: GI.
The next test has as its system OVCAR-8. The test can be described thus: Growth inhibition of human OVCAR8 cells at 10 uM after 48 hrs by sulforhodamine B assay relative to control. The note with it: OVCAR-8, 48 h, read-out: GI.
In a further test the test system is DU-145. Briefly: Growth inhibition of human DU145 cells at 10 uM after 48 hrs by sulforhodamine B assay relative to control. The following applies: DU-145, 48 h, read-out: GI.
Another test concerns NCI-H226. Briefly: Growth inhibition of human NCI-H226 cells at 10 uM after 48 hrs by sulforhodamine B assay relative to control. The note with it: NCI-H226, 48 h, read-out: GI.
The nature of test [1]: Growth inhibition of human […] cells at 10 uM after 48 hrs by sulforhodamine B assay relative to control. The following applies: read-out: GI.
The test system of another test is SN12C. The test can be described thus: Growth inhibition of human SN12C cells at 10 uM after 48 hrs by sulforhodamine B assay relative to control. The note with it: read-out: GI.
The test system of the next test is SF-268. The test can be described thus: Growth inhibition of human SF268 cells at 10 uM after 48 hrs by sulforhodamine B assay relative to control. The following applies: SF-268, 48 h, read-out: GI.
For the next test, the system named is HT-29. The test can be described thus: Growth inhibition of human HT-29 cells at 10 uM after 48 hrs by sulforhodamine B assay relative to control. The following applies: HT-29, 48 h, read-out: GI.
A further test concerns OVCAR-3. Briefly: Growth inhibition of human OVCAR-3 cells at 10 uM after 48 hrs by sulforhodamine B assay relative to control. The following applies: OVCAR-3, 48 h, read-out: GI.
In a further test the test system is SW-620. The test can be described thus: Growth inhibition of human SW620 cells at 10 uM after 48 hrs by sulforhodamine B assay relative to control. The note with it: SW-620, 48 h, read-out: GI. The method in brief: as §1
The subject of the next test is SK-MEL-5. Briefly: Growth inhibition of human SK-MEL-5 cells at 10 uM after 48 hrs by sulforhodamine B assay relative to control. The note with it: SK-MEL-5, 48 h, read-out: GI.
The test system of another test is HL-60(TB). Briefly: Growth inhibition of human HL-60(TB) cells at 10 uM after 48 hrs by sulforhodamine B assay relative to control. The note with it: HL-60, 48 h, read-out: GI. The method in brief: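 Part of a 60-cell-line panel screen at a single concentration. Cells were plated at 5000–40,000 cells/well according to doubling time and pre-incubated 24 h at 37 °C, 5% CO₂, with time-zero plates fixed. Drug exposure ran 48 h. Plates were stained with SRB, rinsed with 1% acetic acid, dye dissolved in 10 mM trizma base, read at 515 nm. % inhibition = 100 − % activity versus DMSO-only wells; 100–200% denotes lethality.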

With `CN(C)c1ccc(/C=C2\NC(=O)N(S(=O)(=O)c3ccc(Cl)cc3)C2=O)cc1`, the inhibition of growth at 10 µM in the test with COLO 205 is -14.7%; in the test on NCI-H460 it was -15.8%; in the test on UO-31 it was 5.5%; in the test on CAKI-1, -5.71%; with ACHN, -5.38%; with EKVX, 14.7%. Besides, the inhibition of growth at 10 µM in the test on NCI-H23 is -1.8%; with UACC-257, -1.01%; in the test on OVCAR-4 it was 7.93%; with MCF7, -6.37%; with 786-0, -0.44%; in the test with SNB-19 it was -6.78%. For the same compound, the inhibition of growth at 10 µM with OVCAR-8 was -8.63%; with DU-145, -4.25%; in the test with NCI-H226, -9.94%; in test [1], -6.72%; in the test on SN12C, 0.04%; in the test with SF-268, -21.6%. Also, the inhibition of growth at 10 µM with HT-29 was -2.64%; in the test with OVCAR-3, -13.9%; with SW-620, -1.96%; in the test with SK-MEL-5, -3.11%; with HL-60(TB), 4.85%.
